The record followed here is ChEMBL document CHEMBL1154423, “Activity of colistin against heteroresistant Acinetobacter baumannii and emergence of resistance in an in vitro pharmacokinetic/pharmacodynamic model” (Antimicrob Agents Chemother, 2007).

Data set [1] can be described thus: Cmax in in vitro PK/PD model at loading dose of 0.90 mg and maintenance dose of 0.89 mg dosed at 24 hrs intervals. Details: dose 0.9 mg. It counts as ADME, organism-based.
A short description of data set [2]: Cmax in in vitro PK/PD model at loading dose of 0.45 mg and maintenance dose of 0.39 mg dosed at 12 hrs intervals. It counts as ADME, organism-based. Details: dose 0.45 mg.
Data set [3] can be described thus: Cmax in in vitro PK/PD model at loading dose of 0.30 mg and maintenance dose of 0.23 mg dosed at 8 hrs intervals. It is filed as ADME, organism-based. Details: dose 0.3 mg.
The test system of data set [4] is Acinetobacter baumannii. As to the kind of experiment: Antibacterial activity against Acinetobacter baumannii isolate 6 assessed as AUBC (0 to 72 hrs) normalized to log10CFU/ml in in vitro PK/PD model at loading dose of 0.45 mg and maintenance dose of 0.39 mg dosed at 12 hrs intervals. It counts as functional, organism-based. A digest of the protocol: (§1)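 One-compartment in vitro PK/PD model at 37°C. Cation-adjusted Mueller-Hinton broth was pumped from a reservoir into the central compartment, with an early-log-phase inoculum of about 10^6 CFU/ml. Colistin sulfate simulated human colistin PK. Intermittent regimens were dosed into the central compartment; for the continuous regimen, colistin was spiked into the reservoir broth. Viable counts were by spiral plating over 0–72 h, AUBC0-72 normalized to log10 CFU/ml at t=0, n=3.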

The test system of data set [5] is Acinetobacter baumannii. Description: Antibacterial activity against Acinetobacter baumannii ATCC 19606 assessed as AUBC (0 to 72 hrs) normalized to log10CFU/ml in in vitro PK/PD model at loading dose of 0.30 mg and maintenance dose of 0.23 mg dosed at 8 hrs intervals. It is filed as functional, organism-based. A digest of the protocol:
as §1

The subject of data set [6] is Acinetobacter baumannii. As to the kind of experiment: Antibacterial activity against Acinetobacter baumannii isolate 6 assessed as AUBC (0 to 72 hrs) normalized to log10CFU/ml in in vitro PK/PD model at loading dose of 0.30 mg and maintenance dose of 0.23 mg dosed at 8 hrs intervals. It counts as functional, organism-based. The gist of the method:
as §1

The test system of data set [7] is Acinetobacter baumannii. Description: Antibacterial activity against Acinetobacter baumannii isolate 6 assessed as AUBC (0 to 72 hrs) normalized to log10CFU/ml in in vitro PK/PD model at loading dose of 0.90 mg and maintenance dose of 0.89 mg dosed at 24 hrs intervals. It is filed as functional, organism-based. A digest of the protocol:
as §1

Data set [8] has as its system Acinetobacter baumannii. Description: Antibacterial activity against Acinetobacter baumannii ATCC 19606 assessed as AUBC (0 to 72 hrs) normalized to log10CFU/ml in in vitro PK/PD model at loading dose of 0.90 mg and maintenance dose of 0.89 mg dosed at 24 hrs intervals. It counts as functional, organism-based. A digest of the protocol:
as §1

For data set [9], the system named is Acinetobacter baumannii. Description: Antimicrobial activity against gentamicin and ciprofloxacin resistant Acinetobacter baumannii ATCC 19606. It is filed as functional, organism-based.
Data set [10] relates to Acinetobacter baumannii. As to the kind of experiment: Antibacterial activity against Acinetobacter baumannii ATCC 19606 assessed as AUBC (0 to 72 hrs) normalized to log10CFU/ml in in vitro PK/PD model at continuous maintenance dose of 4.5 ug/ml. It is filed as functional, organism-based. A digest of the protocol: as §1
In data set [11] the test system is Acinetobacter baumannii. Description: Antibacterial activity against Acinetobacter baumannii isolate 6 assessed as AUBC (0 to 72 hrs) normalized to log10CFU/ml in in vitro PK/PD model at continuous maintenance dose of 4.5 ug/ml. It counts as functional, organism-based. The gist of the method: as §1
For data set [12], the system named is Acinetobacter baumannii. As to the kind of experiment: Antibacterial activity against Acinetobacter baumannii ATCC 19606 assessed as AUBC (0 to 72 hrs) normalized to log10CFU/ml in in vitro PK/PD model at loading dose of 0.45 mg and maintenance dose of 0.39 mg dosed at 12 hrs intervals. It is filed as functional, organism-based. A digest of the protocol:
as §1

Data set [13] deals with Acinetobacter baumannii. As to the kind of experiment: Antimicrobial activity against Ceftazidime resistant Acinetobacter baumannii isolate 6. It counts as functional, organism-based.

One may read the Cmax as the maximum level reached in the sampled fluid or tissue. Consider COLISTIN [listing 1 of 2 here], for which the Cmax in [1] was determined as 9 µg/mL; in data set [2], 4.5 µg/mL; in [3], 3 µg/mL.

The MIC is the smallest concentration in the dilution series that meets the test's criterion for growth inhibition. Low values mean a more susceptible organism, high ones a less susceptible organism. Take COLISTIN [listing 2 of 2 here]: the AUBC in the data set on Acinetobacter baumannii [4] was 64.9 log10CFU/ml; in the data set on Acinetobacter baumannii [5] it was 68.5 log10CFU/ml; in the data set with Acinetobacter baumannii [6], 68 log10CFU/ml; in the data set with Acinetobacter baumannii [7], 58.5 log10CFU/ml; with Acinetobacter baumannii [8] it was 67 log10CFU/ml; with Acinetobacter baumannii [10] it was 72.7 log10CFU/ml. The AUBC with Acinetobacter baumannii [11] is 65.6 log10CFU/ml; in the data set with Acinetobacter baumannii [12] it was 68.5 log10CFU/ml. The MIC against Acinetobacter baumannii [9] and in the data set with Acinetobacter baumannii [13] was 1 µg/mL each time.
